Activity calls are given as the source filed them. The calls are words filed in the database; no cut-off is given here. Where only a bound is given, the exact number is not on record here.

The target of test [1] is T1, Protein arginine N-methyltransferase 1 (Homo sapiens, UniProt Q99873). Kind of test: Inhibition of PRMT1 in human MCF7 cells assessed as reduction in H4R3me2a levels incubated for 2 days by fluorescence based assay. The test is classed as cell-based. In short, it runs like this: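 MCF7 cells with endogenous PRMT1 were treated with compound for 2 days, with MS023 (1 μM) as positive control. The H4R3me2a fluorescence signal was normalized to H4 and fitted nonlinearly to give IC50.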

Test [2] has as its target Histone-lysine N-methyltransferase SETD7 (Homo sapiens) (UniProt Q8WTS6). Kind of test: Inhibition of SETD7 (unknown origin) at 50 uM assessed as reduction in incorporation of [3H]-labeled methyl group into biotinylated substrate using [3H-SAM] at 50 uM incubated for 1 hr by scintillation proximity assay relative to control. In short, it runs like this: (§1)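 Panel of 33 methyltransferases (22 PKMTs, 3 DNMTs, 8 PRMTs), each tested at 10 and 50 μM compound. Activity was read as ³H-methyl transfer from ³H-SAM in a radiometric assay done as previously described.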

Test [3] addresses Protein arginine N-methyltransferase 8 (Homo sapiens, UniProt Q9NR22). Kind of test: Inhibition of PRMT8 (unknown origin) assessed as reduction in incorporation of [3H]-labeled methyl group into biotinylated substrate using [3H-SAM] at 50 uM incubated for 1 hr by scintillation proximity assay relative to control. The method, boiled down: as §1
For orientation: In a scintillation proximity assay essentially only radioactivity close to the scintillant gives light.

The target of test [4] is Histone-lysine N-methyltransferase SETD7 (Homo sapiens) (UniProt Q8WTS6). Briefly: Inhibition of SETD7 (unknown origin) assessed as reduction in incorporation of [3H]-labeled methyl group into biotinylated substrate using [3H-SAM] at 10 uM incubated for 1 hr by scintillation proximity assay. The method, boiled down:
as §1

Test [5] deals with Protein arginine N-methyltransferase 3 (Homo sapiens, UniProt O60678). Kind of test: Inhibition of PRMT3 (unknown origin) assessed as reduction in incorporation of [3H]-labeled methyl group into biotinylated substrate using [3H-SAM] at 50 uM incubated for 1 hr by scintillation proximity assay relative to control. The method, boiled down: as §1
In test [6] the target is Histone-lysine N-methyltransferase ASH1L (Homo sapiens) (UniProt Q9NR48). Briefly: Inhibition of ASH1L (unknown origin) at 10 uM using [3H-SAM] and nucleosome as substrate incubated for 1 hr by scintillation proximity assay. In short, it runs like this: as §1
Test [7] has as its target Protein arginine N-methyltransferase 6 (Homo sapiens, UniProt Q96LA8). Kind of test: Inhibition of human PRMT6 using [3H]SAM as donor and [3H]methylated biotin-labeled peptide as substrate by scintillation proximity assay. In short, it runs like this: (§2)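 Compound titrated into the reaction; 1 h enzyme–compound preincubation stated for PRMT6. Methylated peptide captured on streptavidin/scintillant-coated plates and counted (cpm). IC50 from concentration–response, triplicate, mean ± SD.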

Test [8] concerns the target Histone-lysine N-methyltransferase EHMT1 (Homo sapiens) (UniProt Q9H9B1). Kind of test: Inhibition of GLP (unknown origin) assessed as reduction in incorporation of [3H]-labeled methyl group into biotinylated substrate using [3H-SAM] at 10 uM incubated for 1 hr by scintillation proximity assay. In short, it runs like this:
as §1

In test [9] the target is Histone-lysine N-methyltransferase, H3 lysine-79 specific (Homo sapiens) (UniProt Q8TEK3). Kind of test: Inhibition of DOT1L (unknown origin) at 10 uM using [3H-SAM] and nucleosome as substrate incubated for 1 hr by scintillation proximity assay. The method, boiled down:
as §1

Test [10] deals with Histone-lysine N-methyltransferase SUV39H2 (Homo sapiens) (UniProt Q9H5I1). Briefly: Inhibition of SUV39H2 (unknown origin) assessed as reduction in incorporation of [3H]-labeled methyl group into biotinylated substrate using [3H-SAM] at 10 uM incubated for 1 hr by scintillation proximity assay.
Test [11] has as its target Histone-lysine N-methyltransferase SMYD3 (Homo sapiens) (UniProt Q9H7B4). Briefly: Inhibition of SMYD3 (unknown origin) assessed as reduction in incorporation of [3H]-labeled methyl group into biotinylated substrate using [3H-SAM] at 10 uM incubated for 1 hr by scintillation proximity assay. The method, boiled down: as §1
The target in test [12] is T2, Histone-arginine methyltransferase CARM1 (Homo sapiens, UniProt Q86X55).
T2 sequence (Q86X55 whole entry): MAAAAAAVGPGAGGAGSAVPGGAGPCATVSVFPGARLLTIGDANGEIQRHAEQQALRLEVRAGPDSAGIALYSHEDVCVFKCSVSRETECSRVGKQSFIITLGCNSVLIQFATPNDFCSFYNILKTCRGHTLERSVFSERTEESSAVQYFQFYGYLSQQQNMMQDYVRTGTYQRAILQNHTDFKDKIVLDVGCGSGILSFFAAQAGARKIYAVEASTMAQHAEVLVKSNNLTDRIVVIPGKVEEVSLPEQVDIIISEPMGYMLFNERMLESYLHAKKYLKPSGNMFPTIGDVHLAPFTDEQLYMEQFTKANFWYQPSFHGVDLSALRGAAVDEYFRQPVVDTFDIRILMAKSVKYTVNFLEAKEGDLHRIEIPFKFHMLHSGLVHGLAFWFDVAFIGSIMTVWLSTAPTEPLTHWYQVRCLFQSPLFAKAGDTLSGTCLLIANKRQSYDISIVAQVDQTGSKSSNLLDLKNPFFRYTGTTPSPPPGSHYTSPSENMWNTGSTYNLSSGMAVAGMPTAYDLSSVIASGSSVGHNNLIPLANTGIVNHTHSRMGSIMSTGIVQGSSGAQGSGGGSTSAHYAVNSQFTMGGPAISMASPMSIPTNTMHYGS
Kind of test: Inhibition of human PRMT4 using [3H]SAM as donor and [3H]methylated biotin-labeled peptide as substrate by scintillation proximity assay. The method, boiled down:
as §2

The target of test [13] is N-lysine methyltransferase KMT5A (Homo sapiens) (UniProt Q9NQR1). Kind of test: Inhibition of SETD8 (unknown origin) assessed as reduction in incorporation of [3H]-labeled methyl group into biotinylated substrate using [3H-SAM] at 10 uM incubated for 1 hr by scintillation proximity assay. The method, boiled down: as §1
Test [14] deals with T3, Histone-arginine methyltransferase CARM1 (Homo sapiens) (UniProt Q86X55).
T3 sequence (whole entry): T2 sequence (Q86X55 whole entry)
Briefly: Covalent binding affinity to human PRMT4 assessed as covalent adduct. formation at 300 uM pre-incubated for 1 hr by mass spectrometry. In short, it runs like this:
(§3)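 PRMT protein at 15 μM was incubated 1 h at room temperature with a 20-fold molar excess of inhibitor (300 μM). The reaction was quenched with 0.1% aqueous TFA, separated by HPLC (5–95% acetonitrile in water) and analysed by ESI time-of-flight LC/MS for protein–ligand adduct mass.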

For test [15], the target named is T1, Protein arginine N-methyltransferase 1. Briefly: Covalent binding affinity to human PRMT1 assessed as covalent adduct. formation at 300 uM pre-incubated for 1 hr by mass spectrometry. In short, it runs like this:
as §3
Target sequence in this assay (Q99873 whole entry, looked up): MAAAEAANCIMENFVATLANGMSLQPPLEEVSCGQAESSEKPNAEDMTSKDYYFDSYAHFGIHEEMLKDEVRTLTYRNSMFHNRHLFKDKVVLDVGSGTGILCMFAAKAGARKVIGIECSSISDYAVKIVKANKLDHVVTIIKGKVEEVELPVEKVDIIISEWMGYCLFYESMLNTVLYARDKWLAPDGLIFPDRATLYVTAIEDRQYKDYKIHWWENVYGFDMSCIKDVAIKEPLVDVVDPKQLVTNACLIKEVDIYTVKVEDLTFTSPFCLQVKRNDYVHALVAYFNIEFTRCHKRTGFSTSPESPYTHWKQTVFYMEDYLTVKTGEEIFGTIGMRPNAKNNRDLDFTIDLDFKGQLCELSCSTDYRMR

In test [16] the target is Protein arginine N-methyltransferase 5 (Homo sapiens) (UniProt O14744). Briefly: Inhibition of PRMT5 (unknown origin) assessed as reduction in incorporation of [3H]-labeled methyl group into biotinylated substrate using [3H-SAM] at 10 uM incubated for 1 hr by scintillation proximity assay. In short, it runs like this: as §1
In test [17] the target is Histone-lysine N-methyltransferase NSD2 (Homo sapiens) (UniProt O96028). Kind of test: Inhibition of NSD2 (unknown origin) at 10 uM using [3H-SAM] and nucleosome as substrate incubated for 1 hr by scintillation proximity assay. In short, it runs like this: as §1
Test [18] concerns the target Protein arginine N-methyltransferase 7 (Homo sapiens) (UniProt Q9NVM4). Briefly: Inhibition of PRMT7 (unknown origin) at 50 uM assessed as reduction in incorporation of [3H]-labeled methyl group into biotinylated substrate using [3H-SAM] at 50 uM incubated for 1 hr by scintillation proximity assay relative to control. In short, it runs like this: as §1

Chain of Protein arginine N-methyltransferase 6 (Q96LA8 whole entry): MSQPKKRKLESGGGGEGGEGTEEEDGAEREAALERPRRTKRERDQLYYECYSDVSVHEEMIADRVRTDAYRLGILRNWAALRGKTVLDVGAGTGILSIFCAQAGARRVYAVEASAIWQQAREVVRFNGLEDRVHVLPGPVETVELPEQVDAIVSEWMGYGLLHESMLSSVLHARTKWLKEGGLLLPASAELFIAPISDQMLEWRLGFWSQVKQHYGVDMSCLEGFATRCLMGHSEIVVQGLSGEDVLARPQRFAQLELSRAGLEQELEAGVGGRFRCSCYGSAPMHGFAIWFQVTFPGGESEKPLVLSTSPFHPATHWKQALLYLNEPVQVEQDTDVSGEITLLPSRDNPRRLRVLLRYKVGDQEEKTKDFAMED
Chain of Histone-lysine N-methyltransferase SETD7 (Homo sapiens) (Q8WTS6 whole entry): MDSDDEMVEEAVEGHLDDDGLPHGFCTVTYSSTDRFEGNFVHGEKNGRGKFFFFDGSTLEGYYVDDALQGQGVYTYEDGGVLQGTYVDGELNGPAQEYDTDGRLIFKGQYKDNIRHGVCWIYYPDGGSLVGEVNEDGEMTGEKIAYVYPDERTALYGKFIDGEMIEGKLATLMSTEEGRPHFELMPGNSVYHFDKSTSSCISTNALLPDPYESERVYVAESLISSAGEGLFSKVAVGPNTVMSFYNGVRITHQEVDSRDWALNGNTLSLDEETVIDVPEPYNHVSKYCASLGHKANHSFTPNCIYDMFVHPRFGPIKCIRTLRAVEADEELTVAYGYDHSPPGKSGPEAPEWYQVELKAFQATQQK
Chain of Protein arginine N-methyltransferase 5 (Homo sapiens) (O14744 whole entry): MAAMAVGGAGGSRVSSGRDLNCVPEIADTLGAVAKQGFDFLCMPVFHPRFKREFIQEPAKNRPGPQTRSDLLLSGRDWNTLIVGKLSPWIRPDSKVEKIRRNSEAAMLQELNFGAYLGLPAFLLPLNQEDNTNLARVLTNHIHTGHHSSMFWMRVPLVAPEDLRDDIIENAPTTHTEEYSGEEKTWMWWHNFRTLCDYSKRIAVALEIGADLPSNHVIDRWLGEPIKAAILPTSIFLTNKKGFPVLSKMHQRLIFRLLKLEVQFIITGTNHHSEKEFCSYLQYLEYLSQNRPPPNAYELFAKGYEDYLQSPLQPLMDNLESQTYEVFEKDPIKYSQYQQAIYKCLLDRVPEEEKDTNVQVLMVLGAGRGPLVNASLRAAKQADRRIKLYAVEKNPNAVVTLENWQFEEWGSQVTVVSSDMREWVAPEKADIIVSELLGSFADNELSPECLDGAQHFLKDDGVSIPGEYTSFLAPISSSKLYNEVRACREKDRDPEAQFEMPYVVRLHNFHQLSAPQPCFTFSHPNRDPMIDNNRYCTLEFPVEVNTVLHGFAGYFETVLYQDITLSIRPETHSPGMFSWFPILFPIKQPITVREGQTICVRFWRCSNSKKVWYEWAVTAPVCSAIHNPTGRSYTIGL
Chain of Protein arginine N-methyltransferase 7 (Homo sapiens) (Q9NVM4 whole entry): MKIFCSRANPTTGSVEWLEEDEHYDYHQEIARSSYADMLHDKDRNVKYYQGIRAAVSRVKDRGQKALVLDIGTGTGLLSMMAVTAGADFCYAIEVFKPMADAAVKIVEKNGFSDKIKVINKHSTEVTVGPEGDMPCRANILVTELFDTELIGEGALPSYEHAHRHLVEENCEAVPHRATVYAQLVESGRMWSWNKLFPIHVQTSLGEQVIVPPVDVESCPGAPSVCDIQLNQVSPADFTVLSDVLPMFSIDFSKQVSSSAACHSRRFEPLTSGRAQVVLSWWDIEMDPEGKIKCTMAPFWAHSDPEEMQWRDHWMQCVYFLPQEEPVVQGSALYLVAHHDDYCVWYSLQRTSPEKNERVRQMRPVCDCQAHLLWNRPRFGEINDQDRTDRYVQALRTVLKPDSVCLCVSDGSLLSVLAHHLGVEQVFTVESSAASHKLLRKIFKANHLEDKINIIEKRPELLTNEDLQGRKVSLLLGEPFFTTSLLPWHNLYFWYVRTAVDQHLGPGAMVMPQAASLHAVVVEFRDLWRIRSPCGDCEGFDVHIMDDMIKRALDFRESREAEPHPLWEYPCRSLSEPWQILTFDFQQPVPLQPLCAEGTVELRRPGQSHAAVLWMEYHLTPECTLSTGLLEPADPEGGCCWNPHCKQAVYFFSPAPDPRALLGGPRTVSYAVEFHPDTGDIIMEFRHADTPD
Chain of Histone-lysine N-methyltransferase EHMT1 (Homo sapiens) (Q9H9B1 whole entry): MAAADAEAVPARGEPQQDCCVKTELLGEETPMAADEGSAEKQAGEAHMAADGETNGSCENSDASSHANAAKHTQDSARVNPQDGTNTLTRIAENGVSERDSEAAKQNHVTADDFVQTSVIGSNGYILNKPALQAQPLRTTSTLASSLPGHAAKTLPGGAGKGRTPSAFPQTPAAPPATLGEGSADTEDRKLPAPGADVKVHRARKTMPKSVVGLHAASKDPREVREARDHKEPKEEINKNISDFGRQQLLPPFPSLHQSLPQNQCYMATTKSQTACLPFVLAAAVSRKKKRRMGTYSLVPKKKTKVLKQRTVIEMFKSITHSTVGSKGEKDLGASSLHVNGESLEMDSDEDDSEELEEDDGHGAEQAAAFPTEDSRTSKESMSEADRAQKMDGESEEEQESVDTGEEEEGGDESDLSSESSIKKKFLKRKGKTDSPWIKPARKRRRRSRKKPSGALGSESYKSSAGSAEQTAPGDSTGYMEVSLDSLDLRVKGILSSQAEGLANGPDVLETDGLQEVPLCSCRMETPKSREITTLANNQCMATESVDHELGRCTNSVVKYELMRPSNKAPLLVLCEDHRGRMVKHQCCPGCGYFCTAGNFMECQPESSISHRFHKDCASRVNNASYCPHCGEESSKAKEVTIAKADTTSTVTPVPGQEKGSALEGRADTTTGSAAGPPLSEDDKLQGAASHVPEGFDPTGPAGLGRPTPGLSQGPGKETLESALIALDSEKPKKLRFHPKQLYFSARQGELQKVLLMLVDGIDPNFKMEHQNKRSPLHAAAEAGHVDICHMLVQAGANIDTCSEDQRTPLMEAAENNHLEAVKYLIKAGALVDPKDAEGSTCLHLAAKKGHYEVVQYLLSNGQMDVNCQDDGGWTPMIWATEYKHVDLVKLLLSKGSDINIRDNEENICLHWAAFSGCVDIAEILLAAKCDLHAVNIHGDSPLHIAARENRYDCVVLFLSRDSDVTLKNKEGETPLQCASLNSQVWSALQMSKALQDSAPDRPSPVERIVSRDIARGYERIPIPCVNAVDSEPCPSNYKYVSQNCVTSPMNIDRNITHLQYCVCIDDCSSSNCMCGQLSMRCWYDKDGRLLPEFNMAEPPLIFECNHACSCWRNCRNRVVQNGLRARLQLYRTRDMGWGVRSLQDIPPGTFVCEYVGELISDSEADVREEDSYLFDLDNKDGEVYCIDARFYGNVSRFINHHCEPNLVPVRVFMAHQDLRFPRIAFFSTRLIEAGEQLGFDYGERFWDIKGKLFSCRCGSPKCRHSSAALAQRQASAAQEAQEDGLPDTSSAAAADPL
Chain of N-lysine methyltransferase KMT5A (Homo sapiens) (Q9NQR1 whole entry): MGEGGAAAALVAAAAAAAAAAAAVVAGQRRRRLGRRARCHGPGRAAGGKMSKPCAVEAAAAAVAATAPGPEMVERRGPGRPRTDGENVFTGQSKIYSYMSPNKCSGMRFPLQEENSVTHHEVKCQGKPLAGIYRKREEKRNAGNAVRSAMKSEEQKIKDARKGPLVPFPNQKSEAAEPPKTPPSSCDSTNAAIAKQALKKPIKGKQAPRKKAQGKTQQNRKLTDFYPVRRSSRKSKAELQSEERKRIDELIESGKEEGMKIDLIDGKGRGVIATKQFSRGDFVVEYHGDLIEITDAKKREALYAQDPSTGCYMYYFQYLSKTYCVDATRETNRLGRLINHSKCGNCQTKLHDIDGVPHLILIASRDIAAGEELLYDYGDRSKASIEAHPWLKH
Chain of Protein arginine N-methyltransferase 3 (O60678 2-531 limits assumed): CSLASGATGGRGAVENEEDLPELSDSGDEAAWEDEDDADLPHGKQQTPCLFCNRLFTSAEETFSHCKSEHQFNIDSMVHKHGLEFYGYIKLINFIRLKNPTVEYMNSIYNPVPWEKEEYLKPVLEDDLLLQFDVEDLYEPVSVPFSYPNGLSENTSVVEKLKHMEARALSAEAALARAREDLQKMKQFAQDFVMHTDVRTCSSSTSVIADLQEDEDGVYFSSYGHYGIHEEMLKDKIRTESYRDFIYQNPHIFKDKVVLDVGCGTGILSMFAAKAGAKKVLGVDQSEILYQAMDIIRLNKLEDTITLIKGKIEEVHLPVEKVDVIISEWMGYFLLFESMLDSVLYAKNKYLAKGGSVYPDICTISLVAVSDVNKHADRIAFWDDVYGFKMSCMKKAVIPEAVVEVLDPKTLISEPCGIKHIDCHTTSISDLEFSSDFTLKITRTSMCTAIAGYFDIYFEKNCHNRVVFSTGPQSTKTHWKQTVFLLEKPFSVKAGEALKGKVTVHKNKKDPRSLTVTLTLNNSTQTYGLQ

For the compound `C=CC(=O)Nc1cccc(-c2c[nH]cc2CN(C)CCN)c1`, the IC50 in test [1] was 5600 nM; in [7] (read-out: IC50), 18 nM; in test [7] (read-out: pIC50 (converted)), 15.8 nM; in [12], 480 nM. For the same compound, the inhibition result in test [1] is “Dose-dependent effect”; in test [2], more than 50%; in test [3], more than 50%; in [5], more than 50%; in test [18], more than 50%. Also, the inhibition entry in test [4], in [6], in test [8], in test [9], in test [10] and in test [11] was “inactive” throughout. Further, the inhibition result in test [13], in test [16] and in [17] was “inactive” each time. Besides, the result in [14] and in [15] was inactive.

For orientation: inhibition means the drop in the measured response relative to a control, in per cent.
